Published values gathered from unrelated publications.
Lines come from different studies, so protocols differ.
Observed: cell growth or viability

| SMILES | cell line | assay | conditions | IC50 [nM] |
| --- | --- | --- | --- | --- |
| COc1cc2ncnc(Nc3ccc4c(c3)/C(=C/c3ccccc3)C(=O)N4)c2cc1OC | H22 | MTT | – | > 50000 |
| C=CC(=O)NC1CCN(c2ncc3ncnc(Nc4ccc(Oc5ccc6c(c5)ncn6C)c(C)c4)c3n2)CC1 | SNU-216 | – | – | 18.2 |
| Nc1ccc(/C=C/C(=O)N2CCc3c(oc4c(-c5ccc(F)cc5)cc(-c5ccc(C(=O)N6CCC(F)(F)CC6)nn5)cc34)C2)cn1 | U2OS | CCK-8 | 72 h | 640 |
| COc1cc2c3c(n(CCCNCCO)c(=O)c2cc1OC)-c1nc2c(cc1C3=O)OCO2 | L-363 | MTS | 72 h | 154 |
| Cc1nc(Nc2ccc3c(c2)C(C)(C)C(=O)N3)c2ccccc2n1 | H22 | MTT | – | > 50000 |
| CCN1[C@@H](C(=O)NC23CCC(C(=O)O)(CC2)CC3)[C@H](c2cccc(Cl)c2F)[C@]2(C(=O)Nc3cc(Cl)ccc32)C12CCCCC2 | U2OS | resazurin | 72 h | > 1000 |
| O=c1c(C=NNC(=S)Nc2ccccc2)coc2ccccc12 | HeLa | MTT | 24 h | > 100000 |
| COc1cc2c3c(n(CCCn4ccnc4)c(=O)c2cc1OC)-c1nc2c(cc1C3=O)OCO2 | L-363 | MTS | 72 h | 232 |
| Nc1ccc(/C=C/C(=O)N2CCc3c(oc4c(-c5ccc(F)cc5)cc(-c5ccc(C(=O)N6CCOCC6)nn5)cc34)C2)cn1 | U2OS | CCK-8 | 72 h | 730 |
| Cc1nc(Nc2ccc3c(c2)/C(=C/c2ccccc2)C(=O)N3C)c2ccccc2n1 | H22 | MTT | – | 5340 |
| Nc1ccc(/C=C/C(=O)N2CCc3c(oc4c(-c5ccc(F)cc5)cc(-c5cnc(C(=O)N6CCC(F)(F)CC6)nc5)cc34)C2)cn1 | U2OS | CCK-8 | 72 h | 950 |
| COc1cc2ncnc(Nc3ccc4c(c3)/C(=C/c3ccccc3)C(=O)N4C)c2cc1OC | H22 | MTT | – | 15100 |
| COc1cc2c3c(n(CCCNC(C)C)c(=O)c2cc1OC)-c1nc2c(cc1C3=O)OCO2 | L-363 | MTS | 72 h | 126 |
| CN1CCC(NC(=O)c2ccc(-c3cc(-c4ccsc4)c4oc5c(c4c3)CCN(C(=O)/C=C/c3ccc(N)nc3)C5)nn2)C(F)(F)C1 (stereo not drawn) | U2OS | CCK-8 | 72 h | 1200 |
| C=C(F)C(=O)N1CCN(c2nc(OC[C@@H]3CCCN3C)nc3c2CCN(c2cccc4cccc(Cl)c24)C3)C[C@@H]1CC#N | NCI-H1792 | ATP luminescence | – | 674 |
